Laboratory results from ChEMBL document CHEMBL1121913, “Inactivation of liver alcohol dehydrogenases and inhibition of ethanol metabolism by ambivalent active-site-directed reagents” (J Med Chem, 1981).

Legend:
[1] = target: T1, Alcohol dehydrogenase (Equus caballus) (UniProt P00327+P00328); experiment: The compound was tested for the ability to inactivate horse liver alcohol dehydrogenase in the presence of 1 mM NAD+; second order rate constant M-1 min-1
Mus musculus [2] = experiment: In vivo inhibition of rate of ethanol metabolism in mice at dose 0.48 mmol/kg; format: functional
Procedure, shortened: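 Mice (male Swiss-Webster, fed) dosed ip with reagent in saline 22–24 h before ethanol 3 g/kg ip. Tail-vein blood (5 µL) deproteinized with Ba(OH)₂/ZnSO₄, 1-propanol internal standard, analyzed by GC with flame-ionization detection. Elimination slope fitted excluding absorption (1–2 h), multiplied by r (dose / theoretical zero-time blood level) to give metabolic rate. Four or five mice per group.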

[3] = Toxic effect in mice was determined in vivo; format: toxicity, organism-based; conditions: mouse
Procedure, shortened: (§1)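 Male Swiss-Webster mice (20–25 g); single i.p. dose of compound suspended in sterile 0.9% saline. Acute lethality scored over 24 h; LD₅₀ with limits at p ≤ 0.05 from three doses on 15 mice.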

Mus musculus [4] = experiment: In vivo inhibition of ADH activity in mice liver at a dose of 0.48 mmol/kg; format: functional
Procedure, shortened: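 Male Swiss-Webster mice (20–25 g), fed, given one ip dose of reagent suspended in sterile 0.9% saline, then ethanol 3 g/kg ip (40% w/v in saline) 22–24 h later. Liver removed once blood ethanol approached zero, chilled, homogenized, clarified by centrifugation. ADH activity taken as initial-velocity difference, ethanol/NAD⁺ assay minus same assay with 10 mM pyrazole, per mg protein. Four or five mice per group.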

Mus musculus [5] = experiment: In vivo inhibition of recovery of rotarod performance in mice at a dose of 0.48 mM/kg; format: functional
Procedure, shortened: (§2)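 Mice trained to hang on a 2-cm rod rotating at 7 rpm, two 15-min periods. Reagent given ip 22 h before ethanol 3 g/kg; five mice per dose, five vehicle controls. Impairment = 100(15 − minutes on rod)/15, probit-transformed; t1/2 for regaining 50% performance by regression. Inhibition = [t1/2(treated) − t1/2(control)]/t1/2(treated).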

[6] = Toxic effect in rats was determined in vivo; format: toxicity, organism-based; conditions: rat
Procedure, shortened: (§3)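 Male Sprague-Dawley rats (160–200 g), two per dose; single i.p. dose of compound suspended in sterile 0.9% saline. Acute lethality scored over 24 h after dosing.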

Rattus norvegicus [7] = experiment: In vivo inhibition of rate of ethanol metabolism in rats at dose 0.48 mmol/kg; format: functional
Procedure, shortened: (§4)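 Rats (male Sprague-Dawley, fed) pretreated ip with reagent suspended in saline 22–24 h before ethanol 2 g/kg ip. Serial 5 µL tail-vein samples, Ba(OH)₂/ZnSO₄ deproteinization with 1-propanol internal standard, GC-FID. Metabolic rate = blood-ethanol decline slope × ratio of dose to extrapolated zero-time blood level. Two rats per experiment.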

Rattus norvegicus [8] = experiment: In vivo inhibition of ADH activity in rat liver at a dose of 0.48 mM/kg; format: functional
Procedure, shortened: (§5)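 Fed male Sprague-Dawley rats (160–200 g) received a single ip saline-suspended reagent dose, then ethanol 2 g/kg ip (40% w/v in saline) 22–24 h afterwards. Liver excised when blood ethanol neared zero, homogenized on ice, centrifuged. Activity = initial rate with ethanol and NAD⁺ minus rate in control assay containing 10 mM pyrazole, expressed per mg protein. Two rats per experiment.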

[9] = target: T1, Alcohol dehydrogenase (Equus caballus); experiment: The compound was tested for the ability to inactivate horse liver alcohol dehydrogenase in the presence of 1 mM NAD+k
[10] = target: T1, Alcohol dehydrogenase (Equus caballus); experiment: The compound was tested for the ability to inactivate horse liver alcohol dehydrogenase in the presence of 0.2 mM NAD+K
[11] = target: T2, Alcohol dehydrogenase (Homo sapiens) (UniProt P07327+P08319+P00325+P00326+P40394+P11766+P28332); experiment: The compound was tested for the ability to inactivate human liver alcohol dehydrogenase in the absence of NAD+(K
Procedure, shortened: (§6)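 Human liver ADH, purified on carboxymethyl- and DEAE-cellulose plus (NH₄)₂SO₄ (60%) with 5% ethanol throughout, ethanol dialysed out. Inactivation at 25 °C in 0.1 M Na₂P₂O₇, pH 8, enzyme about 0.2 mg/mL, 0.2 mM reagent; NAD⁺ added 1 min before reagent where used. Apparent second-order constant calculated assuming first order in reagent.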

[12] = target: T2, Alcohol dehydrogenase (Homo sapiens); experiment: The compound was tested for the ability to inactivate human liver alcohol dehydrogenase in the presence of 1 mM NAD+(K; procedure, shortened: as §6
[13] = The compound was tested for the ability to inactivate mouse liver alcohol dehydrogenase in the absence of NAD+K
Procedure, shortened: (§7)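 Mouse liver ADH, fourfold purified ((NH₄)₂SO₄ 45–65% cut, DEAE-cellulose), incubated at about 0.2 mg/mL with 0.2 mM reagent in 0.1 M Na₂P₂O₇ pH 8, 25 °C; coenzyme, when present, added 1 min before inactivator. Apparent second-order rate constant derived assuming reaction first order in reagent.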

[14] = The compound was tested for the ability to inactivate mouse liver alcohol dehydrogenase in the presence of 1 mM NAD+K; procedure, shortened: as §7
[15] = The compound was tested for the ability to inactivate rat liver alcohol dehydrogenase in the presence of 1 mM NAD+K
Procedure, shortened: (§8)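 Rat liver enzyme purified 15-fold ((NH₄)₂SO₄ 35–75%, DEAE-cellulose). Inactivation with 0.2 mM reagent, 0.1 M pyrophosphate buffer pH 8, 25 °C, enzyme near 0.2 mg/mL; NAD⁺ preincubated 1 min with enzyme before reagent addition. Apparent second-order constants computed on assumption of first-order dependence on reagent.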

[16] = The compound was tested for the ability to inactivate rat liver alcohol dehydrogenase in the presence of NAD+K; procedure, shortened: as §8
[17] = (§9) Percent inhibition of Alcohol dehydrogenase activity in rat liver at dose 0.13 mmol/kg; format: tissue-based; procedure, shortened: as §5
[18] = target: T1, Alcohol dehydrogenase (Equus caballus); experiment: The compound was tested for the ability to inactivate horse liver alcohol dehydrogenase in the absence of NAD+k
[19] = target: T1, Alcohol dehydrogenase (Equus caballus); experiment: The compound was tested for the ability to inactivate horse liver alcohol dehydrogenase in the presence of 0.2 mM NAD+(K
Rattus norvegicus [20] = experiment: (§10) Percent inhibition of rate of ethanol metabolism in rats at dose 0.13 mmol/kg; format: functional; procedure, shortened: as §4
[21] = test system: Alcohol dehydrogenase (Equus caballus); experiment: The compound was tested for the ability to inactivate horse liver alcohol dehydrogenase in the presence of 0.2 mM NAD+K
[22] = test system: Alcohol dehydrogenase (Homo sapiens); experiment: The compound was tested for the ability to inactivate human liver alcohol dehydrogenase in the presence of 0.2 mM NADH(K
[23] = target: T2, Alcohol dehydrogenase (Homo sapiens); experiment: (§11) The compound was tested for the ability to inactivate human liver alcohol dehydrogenase in the absence of NAD+K; procedure, shortened: as §6
[24] = target: T2, Alcohol dehydrogenase (Homo sapiens); experiment: The compound was tested for the ability to inactivate human liver alcohol dehydrogenase in the presence of 1 mM NAD+k; procedure, shortened: as §6
[25] = The compound was tested for the ability to inactivate rat liver alcohol dehydrogenase in the absence of NAD+K; procedure, shortened: as §8
[26] = Percent inhibition of Alcohol dehydrogenase activity in mice liver at dose 0.13 mmol/kg; format: tissue-based
Procedure, shortened: (§12)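 Fed male Swiss-Webster mice (20–25 g), four or five per group; compound suspended in sterile 0.9% saline, single i.p. dose 22–24 h before i.p. ethanol 3 g/kg (40% w/v in saline). Tail-vein blood ethanol by GC (1-propanol internal standard); elimination rate = β slope × dose/extrapolated zero-time level. Liver ADH afterwards: homogenate activity with ethanol/NAD⁺ minus 10 mM pyrazole control, per mg protein.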

[27] = The compound was tested for the ability to inactivate mouse liver alcohol dehydrogenase in the presence of 1 mM NAD+K; Slow inactivation
[28] = as §9; format: tissue-based; remark: listed apart in the source
Procedure, shortened: as §12, with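 “Male Sprague-Dawley rats (160–200” for “Fed male Swiss-Webster mice (20–25”, “two” for “four or five”, “experiment;” for “group;”, “2” for “3”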

Mus musculus [29] = experiment: Percent inhibition of rate of ethanol metabolism in mice at dose 0.13 mmol/kg; format: functional; procedure, shortened: as §12
Mus musculus [30] = experiment: Percent inhibition of recovery of rotarod performance in mice at dose 0.13 mmol/kg; format: functional; procedure, shortened: as §2
[31] = Toxic effect in mice; format: toxicity, organism-based; conditions: mouse, in vivo; procedure, shortened: as §1
[32] = Toxic effect in rats; format: toxicity, organism-based; conditions: rat, in vivo; procedure, shortened: as §3
Rattus norvegicus [33] = experiment: as §10; format: functional; remark: listed apart in the source
Procedure, shortened: as §12, with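 “Male Sprague-Dawley rats (160–200” for “Fed male Swiss-Webster mice (20–25”, “two” for “four or five”, “experiment;” for “group;”, “2” for “3”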

[34] = target: T2, Alcohol dehydrogenase (Homo sapiens); experiment: as §11; remark: listed apart in the source
Procedure, shortened: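 Human liver ADH purified by CM- and DEAE-cellulose chromatography and (NH₄)₂SO₄ precipitation, with 5% ethanol removed by dialysis. Enzyme about 0.2 mg/mL with 0.2 mM reagent in 0.1 M Na₂P₂O₇, pH 8, 25 °C, no coenzyme. Apparent second-order rate constant assumes first order in reagent.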

Structure (SMILES) | Rate constant [9] | Rate constant [13] | Rate constant [14] | Rate constant [15] | Rate constant [18] | Rate constant [23] | Rate constant [24] | Rate constant [25] | further results
CC(=O)Nc1ccc(CCCC(N)=O)cc1 |  |  |  |  |  |  |  |  | Activity [1]: 1500; inhibition in vivo at 480 µmol/kg (Mus musculus [2]): 60%; LD50 [3]: > 480 µmol/kg; inhibition in vivo at 480 µmol/kg (Mus musculus [4]): 43%; Inhibition (Mus musculus [5]): 60%; LD50 [6]: > 480 µmol/kg; inhibition in vivo at 480 µmol/kg (Rattus norvegicus [7]): 0%; Inhibition (Rattus norvegicus [8]): 8%
O=C(O)CCCCCCCCCCCNC(=O)CBr | 0.0533 M⁻¹ s⁻¹ | 0.717 M⁻¹ s⁻¹ |  | 0.0167 M⁻¹ s⁻¹ | 2 M⁻¹ s⁻¹ | 2.33 M⁻¹ s⁻¹ | 5.33 M⁻¹ s⁻¹ | 0.317 M⁻¹ s⁻¹ | 
O=C(CBr)Nc1ccc(Oc2ccc(C(=O)O)cc2)cc1 | 0.283 M⁻¹ s⁻¹ | 2.88 M⁻¹ s⁻¹ | 0.183 M⁻¹ s⁻¹ | 0.383 M⁻¹ s⁻¹ | 5.33 M⁻¹ s⁻¹ | 0.433 M⁻¹ s⁻¹ | 4.83 M⁻¹ s⁻¹ | 1.15 M⁻¹ s⁻¹ | 
NC(=O)CBr | 0.000167 M⁻¹ s⁻¹ | 0.147 M⁻¹ s⁻¹ |  |  | 0.0267 M⁻¹ s⁻¹ |  | 0.0483 M⁻¹ s⁻¹ | 0.0883 M⁻¹ s⁻¹ | inhibition [26]: 27%; Rate constant [27]: Slow inactivation; inhibition [28]: 0%; inhibition in vivo at 130 µmol/kg (Mus musculus [29]): 18%; inhibition in vivo at 130 µmol/kg (Mus musculus [30]): 28%; LD50 [31]: 270 µmol/kg; LD50 [32]: 270 µmol/kg; inhibition in vivo at 130 µmol/kg (Rattus norvegicus [33]): 11%; Rate constant [34]: 0.0483 M⁻¹ s⁻¹

Now from value to molecule, other results behind:

Rate constant [9] | Rate constant [13] | Rate constant [14] | Rate constant [15] | Rate constant [18] | Rate constant [23] | Rate constant [24] | Rate constant [25] | Structure (SMILES) | further results
2 M⁻¹ s⁻¹ | 0.633 M⁻¹ s⁻¹ | 0.233 M⁻¹ s⁻¹ | 0.533 M⁻¹ s⁻¹ | 1.67 M⁻¹ s⁻¹ |  |  |  | O=C(O)CCCc1ccc(NC(=O)CBr)cc1 | Rate constant [10]: 0.25 M⁻¹ s⁻¹; Rate constant [11]: 0.183 M⁻¹ s⁻¹; Rate constant [12]: 2.33 M⁻¹ s⁻¹; Rate constant [16]: 0.533 M⁻¹ s⁻¹; inhibition [17]: 27%; Rate constant [19]: 0.25 M⁻¹ s⁻¹; inhibition in vivo at 130 µmol/kg (Rattus norvegicus [20]): 24%; Rate constant [21]: 0.25 M⁻¹ s⁻¹; Rate constant [22]: 0.085 M⁻¹ s⁻¹
0.4 M⁻¹ s⁻¹ | 0.717 M⁻¹ s⁻¹ | 0.105 M⁻¹ s⁻¹ | 0.417 M⁻¹ s⁻¹ | 2.33 M⁻¹ s⁻¹ | 0.833 M⁻¹ s⁻¹ | 58.3 M⁻¹ s⁻¹ | 0.483 M⁻¹ s⁻¹ | O=C(CBr)Nc1ccc(-c2ccc(C(=O)O)cc2)cc1 | 
0.00833 M⁻¹ s⁻¹ | 0.127 M⁻¹ s⁻¹ |  | 0.0133 M⁻¹ s⁻¹ | 0.0983 M⁻¹ s⁻¹ | 0.112 M⁻¹ s⁻¹ | 0.138 M⁻¹ s⁻¹ | 0.183 M⁻¹ s⁻¹ | O=C(O)CCCCCCNC(=O)CBr | 
